E-selectin induc = induces E-selectin expression in human endothelial cells. 260,000 tested, 0.37% active. HUVEC E-selectin immunofluorescence imaging; normalized: neutral wells 0, TNF-alpha wells 100. activation, % at 7.58 µM. P16581;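 active = mean E-selectin-positive cell signal at least 10% of the positive control, reached in at least 60% of replicates, without over 20% cell loss; inconclusive = no rule given, readout overlaps actives, possibly toxicity-flagged; inactive = the rest, including those meeting only one limit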
Target sequence (P16581 whole entry, looked up): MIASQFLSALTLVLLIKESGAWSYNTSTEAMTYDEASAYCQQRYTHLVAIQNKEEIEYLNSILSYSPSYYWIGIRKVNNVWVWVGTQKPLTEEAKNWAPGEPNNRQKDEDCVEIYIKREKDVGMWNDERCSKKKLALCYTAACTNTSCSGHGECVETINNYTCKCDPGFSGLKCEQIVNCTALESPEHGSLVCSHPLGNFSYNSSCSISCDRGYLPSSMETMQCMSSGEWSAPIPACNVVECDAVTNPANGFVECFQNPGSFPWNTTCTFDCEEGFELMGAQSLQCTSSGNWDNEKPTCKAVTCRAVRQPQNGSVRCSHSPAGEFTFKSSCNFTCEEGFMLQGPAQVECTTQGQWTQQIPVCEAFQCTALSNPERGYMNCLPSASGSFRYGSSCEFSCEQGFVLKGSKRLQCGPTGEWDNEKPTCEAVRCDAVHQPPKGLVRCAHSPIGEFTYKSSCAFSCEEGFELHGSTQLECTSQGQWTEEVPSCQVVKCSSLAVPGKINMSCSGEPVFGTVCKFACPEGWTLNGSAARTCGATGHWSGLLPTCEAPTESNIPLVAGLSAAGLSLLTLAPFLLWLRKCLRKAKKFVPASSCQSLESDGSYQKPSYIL
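Read-out basis: % PE-positive cells; Test system: HUVEC primary endothelial cells; Technique: immunofluorescence imaging; Dosing: single-point compound dose.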
DENV2 CPE = DENV2-induced cell death inhibition; 350,000 tested, 1.7% active; CPE inhibition, % at 9.99 µM; DENV2-infected cells, cytopathic effect rescue, plate reader; in the data active = CPE inhibition above about 20%, passing the limit was not always enough; inconclusive = no clear call, values can overlap the other calls; tested in BHK-21 cells;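 note: 0% = median of neutral control wells and 100% = median of positive control wells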
Ecoli rRNA inh = inhibitors of bacterial rRNA selective over humanized ribosomes; E. coli WT GFP vs humanized-ribosome RFP mutants, fluorescence, 24 h; stronger effect = lower value; DMSO median 0, no signal -100; GFP signal change (wild-type ribosome), % (test concentration not listed); 350,000 tested, 1.6% active; AID 720706;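 active = significant combined selectivity score with lowered wild-type GFP, culture density cut under 30%, mutant RFP and density less affected; inactive = any of these conditions unmet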
Cneo AK release = Cryptococcus neoformans lysis via adenylate kinase release. C. neoformans lysis, adenylate kinase release luminescence, 4 h; normalised: neutral wells 0, clomiphene wells 100. lysis activity, % at 15 µM. 360,000 tested, 0.2% active;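 active = mean lysis activity across replicates of at least 80%, whatever share of replicates individually reach that level; inactive = mean lysis activity below 80%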
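Schedule: static 4 h at 37 °C with compound, 1 h detection; system: C. neoformans cells; benchmarks: Clomiphene as positive control; buffer or medium: fresh YPD medium; measure: luminescence rise reflecting yeast cell lysis; measured by: luminescent adenylate kinase detection reagent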
miR-122 sensor = miR-122 inhibition in Huh7 cells; Huh7 miR-122 Renilla luciferase sensor, 48 h; neutral wells = 0, positive control = 100; activation (reporter increase), % at 12.5 µM; 340,000 tested, 0.3% active;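 active = mean replicate activation score at least 90 and every replicate individually at or above 90; inconclusive = only one of the two criteria met; inactive = neither criterion met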;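 note: higher luciferase means less miR-122 activity so hits act as miR-122 inhibitors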
The depositor's hits bear a star; ? = inconclusive; · = not tested or not shown; [ ] = dose if it differs, or a comment. Sampled rows, rich in hits. Any-hit rate of the full collection: about 3.1%.

SMILES | E-selectin induc | DENV2 CPE | Ecoli rRNA inh | Cneo AK release | miR-122 sensor
CC(=O)N(C)C[C@H]1Oc2cc(-c3ccccc3)ccc2S(=O)(=O)N([C@H](C)CO)C[C@H]1C | 0.1 | -8.7 | -4.1 | 1.5 | -18.8[16.7 µM]
COc1ccc(-c2nc3ccccc3nc2-c2ccc(OC)cc2)cc1 | 0.0 | 1.0 | -5.2 | 0.8 | -1.1
Cc1ccc(C)c(NC(=O)CSc2nnc(CSc3nc(C)cc(C)n3)n2Cc2ccco2)c1 | · | · | · | -0.2 | 118.7*
FC(F)(F)COc1nc(N/N=C/c2cccnc2)nc(N2CCCCC2c2ccccn2)n1 (stereo not drawn) | 10.7 | -1.7 | -33.4* | 8.0 | 0.0
C[C@@H]1CN([C@H](C)CO)C(=O)c2cc(NS(C)(=O)=O)ccc2O[C@H]1CN(C)C(=O)NC1CCCCC1 | · | 1.8 | 0.3 | -2.8 | -9.9[16.7 µM]
C[C@@H]1CN([C@@H](C)CO)C(=O)c2cc(-c3ccc(F)cc3)cnc2O[C@H]1CN(C)C(=O)Nc1ccc(F)cc1 | -0.2 | · | 0.0 | · | -2.2[16.7 µM]
COCCCNC(=O)C[C@@H]1C[C@@]2(C(=O)OC)CC(C)(C)CC=C2N(Cc2ccco2)C1=O | -0.1 | 20.9* | 3.7 | · | ·
C[C@H](CO)N1C[C@H](C)[C@H](CN(C)CC2CC2)Oc2ccc(NS(=O)(=O)c3cn(C)cn3)cc2C1=O | -0.5 | -3.5 | 3.2 | -4.8 | 0.8[16.7 µM]
CSCCC(=O)Nc1nc(-c2ccccn2)cs1 | · | -1.3 | -29.2* | · | ·
N#C/C(=C\c1ccc(OCc2ccc(Cl)cc2)cc1)C(=O)Nc1cccc(C(=O)O)c1 | · | -2.9 | -26.5* | -0.9 | -0.7
C[C@@H]1C/C=C\C[C@@H](c2ccc3c(c2)OCO3)NC(=O)[C@@H](c2ccccc2)CC(=O)N1 | · | · | -1.2 | · | ·
O=C(/C=C/c1ccc2c(c1)OCCCO2)c1ccccc1O | 0.2 | · | -33.1* | · | ·
COc1ccc(S(=O)(=O)Nc2ccc3c(c2)CC(=O)N([C@H](C)CO)C[C@H](C)[C@@H](CN(C)S(=O)(=O)c2ccc(F)cc2)O3)cc1 | -12.3 | 0.3 | -9.0 | 1.5 | -3.4[16.7 µM]
CCC(=O)N1[C@H](C#N)[C@@H](c2ccccc2-c2ccccc2)[C@@H]1CO | -0.1 | 16.0 | 3.9 | · | ·
CC(=O)N(C)C[C@H]1Oc2cc(-c3ccccc3)ccc2S(=O)(=O)N([C@@H](C)CO)C[C@@H]1C | 0.6 | 33.4* | -7.0 | 1.9 | -0.6[16.7 µM]
CO[C@@H]1CN(C)C(=O)c2ccc(NC(=O)c3nc4ccccc4s3)cc2OC[C@H](C)NC[C@H]1C | 0.4 | 5.4 | -6.8 | 14.0 | ·
Cc1ccc(CNC(=O)CCS(=O)(=O)c2cc3c(cc2Cl)NC(=O)CO3)cc1 | -0.4 | 15.7 | 7.1 | 2.5 | 12.6
COc1ccc(S(=O)(=O)Nc2ccc3c(c2)CC(=O)N([C@@H](C)CO)C[C@@H](C)[C@H](CN(C)Cc2ccc(-c4ccccc4)cc2)O3)cc1 | -0.1 | -22.1 | -2.6 | 1.1 | -30.4[16.7 µM]
O=C(NNS(=O)(=O)c1ccccc1)c1cc2cc3ccccc3nc2s1 | 0.4 | · | · | · | 10.5
CCNC(=O)Nc1ccc2c(c1)C(=O)N(C)[C@H]1CC[C@@H](CC(=O)NC3CCCCC3)O[C@H]1CO2 | 0.1 | -5.6 | -0.1 | 3.9 | 5.6[16.7 µM]
C[C@@H]1CN([C@H](C)CO)C(=O)Cc2cc(NC(=O)NC3CCCCC3)ccc2O[C@H]1CN(C)CC1CCCCC1 | 0.5 | 24.9* | -37.0 | · | 3.6[16.7 µM]
COc1ccc(CN(C)C[C@H]2Oc3ccc(NS(C)(=O)=O)cc3CC(=O)N([C@@H](C)CO)C[C@H]2C)cc1 | · | -1.1 | 5.2 | 81.4* | 3.6[16.7 µM]
Cc1nc([N+](=O)[O-])c(C(=O)OCc2cccc(Br)c2)n1C | 0.0 | -0.3 | -17.6* | 2.5 | -4.7
CC(C)COc1ccc(CNC(=S)NCc2ccccc2)cc1 | · | · | · | 181.9* | 11.9
CC1CCN(C(=O)COC(=O)CNC(=O)c2ccccc2F)CC1 | · | 69.2* | 3.0 | -0.6 | -5.7
SMILES | E-selectin induc | DENV2 CPE | Ecoli rRNA inh | Cneo AK release | miR-122 sensor
O=C(O)CN1C(=O)/C(=C\c2cc(Br)ccc2OCc2ccc(Cl)cc2)SC1=S | 49.3* | ? | -55.1 | -1.3 | ·
CCCOc1cccc(C(=O)Nc2ccc(CN3CCOCC3)cc2)c1 | · | 25.3* | -6.8 | 0.3 | ·
CCN(C[C@H]1[C@@H](c2ccccc2)[C@H](CO)N1CC1CC1)C(=O)c1ccccn1 | 0.0 | 24.8* | -0.3 | 12.0 | -14.3[16.7 µM]
CC(=O)Nc1cccc(-c2cc3c(c4c2ccn4C)C2CCC3O2)c1 (stereo not drawn) | 0.5 | -0.7 | 4.6 | -0.5 | 0.4
CN(C)C(=O)c1ccc(-c2ccc([C@H]3[C@@H](CO)N4C(=O)CN(C(=O)C5CCCC5)C[C@H]34)cc2)cc1 | 0.0 | -18.9 | -0.9 | · | ·
C[C@H](CO)N1C[C@H](C)[C@@H](CN(C)C(=O)c2ccncc2)Oc2ncc(C#CC3CC3)cc2C1=O | 3.9 | · | 4.0 | · | -6.9[16.7 µM]
Cc1cccc(N2CCN(C(=O)N3CCCCC3)CC2)c1C | 0.5 | 0.1 | -36.0* | · | ·
C[C@@H]1CCCCO[C@@H](CN(C)C(=O)NC2CCCCC2)[C@H](C)CN([C@H](C)CO)C(=O)c2cc(NC(=O)Nc3ccc(F)cc3)ccc2O1 | · | -5.5 | 1.2 | -0.3 | -18.0[16.7 µM]
Cc1[nH]c(C)c(S(=O)(=O)Nc2ccccc2Cl)c1C(=O)N1CCCC1 | · | -5.5 | 11.0 | 4.9 | 1.8
CCC(=O)c1ccc(OCCn2cnc3ccccc32)cc1 | 0.7 | -2.2 | -33.8* | · | ·
COc1ccc(C(=O)C(/C=N/O)=N/Nc2ccc(F)cc2)cc1 | 0.6 | -2.6 | -25.9* | · | -5.6
Fc1ccc2c(c1)/C(=N/Nc1ccccn1)CCS2 | -0.2 | -4.0 | -22.4* | · | ·
COc1cccc(NC(=O)N[C@@H]2C=C[C@H](CC(=O)NCc3ccccn3)O[C@@H]2CO)c1 | -0.2 | -2.6 | 0.7 | 2.4 | ·
CCC(=O)Nc1nc2ccc(NC(=O)c3cc(OC)c(OC)c(OC)c3)cc2s1 | 1.4 | · | -36.3* | -0.5 | -5.1
COc1ccc(NC(=O)N(C)C[C@H]2Oc3ccc(NC(=O)C4CC4)cc3CC(=O)N([C@H](C)CO)C[C@@H]2C)cc1 | 1.1 | 24.2* | 1.0 | 3.3 | -5.4[16.7 µM]
COC(=O)[C@]1(C)CCC[C@@]2(C)C3CC[C@@]4(C)C[C@]3(CCC21)CC(=O)N4 (stereo partly drawn) | 0.3 | -16.6 | -27.5* | 0.0 | -2.4
Cc1cc2c(SCc3ccccc3Cl)nc(N)nc2nc1C | 87.8* | -12.1 | 11.3 | -0.4 | ·
C/C(=N\NC(=O)c1cc(-c2ccc(C)s2)[nH]n1)c1ccco1 | -0.1 | -2.0 | -35.4* | · | ·
C[C@@H]1CN([C@@H](C)CO)C(=O)Cc2cc(NS(=O)(=O)c3ccccc3)ccc2O[C@@H]1CN(C)S(C)(=O)=O | -0.5 | 24.2* | 3.5 | -0.1 | 9.3[16.7 µM]
Cc1nc2c(C#N)c[nH]n2c(=O)c1CCO | · | 4.7 | 9.8 | 10.2 | -3.3
Cc1ccc(S(=O)(=O)N(C)C[C@H]2Oc3ccc(NS(=O)(=O)c4ccc(Cl)cc4)cc3CC(=O)N([C@@H](C)CO)C[C@H]2C)cc1 | -0.3 | 26.6* | 2.3 | 0.7 | -8.5[16.7 µM]
C[C@@H]1CN([C@H](C)CO)C(=O)c2cc(NC(=O)C3CCCCC3)ccc2O[C@@H](C)CCCCO[C@H]1CN(C)C(=O)Nc1ccc(F)cc1 | 0.0 | 0.1 | -1.0 | 0.9 | -11.8[16.7 µM]
COc1ccccc1-c1nnc(C2CCN(S(=O)(=O)c3cccc([N+](=O)[O-])c3)CC2)o1 | · | -0.1 | -22.5* | 0.8 | -6.2
C[C@@H]1CN([C@@H](C)CO)C(=O)c2cc(NC(=O)CCCN(C)C)ccc2O[C@@H](C)CCCCO[C@@H]1CN(C)S(=O)(=O)c1ccc(F)cc1 | -0.3 | 43.5* | 0.5 | -15.4 | 9.9[16.7 µM]
